Autophagy mod = modulators of autophagy; calls only at 10 µM (by protocol); MEF GFP-LC3 puncta imaging; test concentration mostly 10 µM; AID 463193; 190,000 tested, 0.98% active;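 active means percentage of spot-positive cells more than 3 SD above its plate mean, without a fluorescence outlier flag or 80% toxicity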
b-catenin transl = modulators of beta-catenin nuclear translocation | HeLa beta-catenin nuclear translocation, immunofluorescence imaging | nuclear translocation activity, % at 5 µM | 190,000 tested, 0.3% active;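 active means nuclear translocation activity above 50% at 5 µM, with a well cell count of 50 or more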;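 further: per-cell ratio of nuclear to cytoplasmic median beta-catenin stain intensity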
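Technique: fluorescence imaging of beta-catenin antibody stain plus DAPI / Material: human HeLa cell line / Incubation: compound treatment 24 h, 37°C, 5% CO2 / Read-out basis: % activation of per-cell nuclear versus cytoplasmic median beta-catenin signal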
Insulin prom up = MIN6 insulin promoter up-regulation | MIN6 insulin promoter-GFP reporter, high-content imaging; hits give high values | z-score at 5 µM | 190,000 tested, 0.3% active | AID 1625;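 active means z-score above 3 at 5 µM with at least 500 cells counted in the well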
MT stabilizer = stabilizes microtubules in HeLa cells. HeLa tubulin immunostaining HCS, 24 h; share of cells brighter than vehicle mean+2SD. % tubulin-high responders, % at 10 µM. 200,000 tested, 0.83% active;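 active means plate Z-score above 3 for both tubulin-high and condensed-nucleus cell shares, with cell loss under 80%, at 10 µM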;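 further: anti alpha tubulin signal scored within the nucleus-defined area of each cell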
A number is an active result. An excerpt weighted towards active compounds, which were near 1.9% of everything screened.

c1cc(CNc2ccc3c(c2)OCO3)ccn1 was read as Autophagy mod inactive, b-catenin transl inactive and MT stabilizer inactive.
For Cc1cc(C(=O)OCC(=O)NCc2ccco2)c(C)n1-c1ccc(F)cc1 the results were Autophagy mod inactive, b-catenin transl 82, Insulin prom up inactive and MT stabilizer 17.
`CCOc1cc(NC(=S)NCC2CCCO2)c(OCC)cc1NC(=O)c1cccc(C)c1` (stereo not drawn) gave Autophagy mod inactive, b-catenin transl inactive, Insulin prom up inactive and MT stabilizer inactive.
`COc1ccc(-c2[nH]ncc2N=Nc2cc(C)cc(C)c2)cc1` gave Autophagy mod inactive, b-catenin transl inactive, Insulin prom up inactive and MT stabilizer 16.1.
`Cc1sc2ncnc(OCC(=O)N3CC(=O)Nc4ccccc43)c2c1C` gave Autophagy mod inactive, b-catenin transl inactive, Insulin prom up inactive and MT stabilizer inactive.
CC(C)C1S/C(=N/N=C/c2ccco2)NC1=O (stereo not drawn) was read as Autophagy mod inactive, b-catenin transl inactive, Insulin prom up 3.25 and MT stabilizer inactive.
`Cc1cc(Nc2nn(C)c(N)c2C#N)ccc1F` gave Autophagy mod inactive, b-catenin transl inactive, Insulin prom up 6.01 and MT stabilizer inactive.
Cc1cc(C)n(-c2ccc(OCC(=O)O)nn2)n1 was read as Autophagy mod inactive, b-catenin transl inactive, Insulin prom up 3.33 and MT stabilizer inactive.
Cc1cccc(N=c2c([N+](=O)[O-])nn(-c3ccc(Cl)cc3)n2O)c1 was read as Autophagy mod inactive, b-catenin transl inactive, Insulin prom up inactive and MT stabilizer inactive.
`COCCNC(=O)CSc1nc2ccccc2c(=O)n1CCC(=O)N1CCN(c2ccccc2)CC1` gave Autophagy mod inactive, b-catenin transl inactive and MT stabilizer inactive.
For Cc1c(NC(=O)COC(=O)c2ccc(S(=O)(=O)N3CCOCC3)cc2)c(=O)n(-c2ccccc2)n1C the results were Autophagy mod inactive, b-catenin transl inactive and MT stabilizer inactive.
For COc1cccc(C(=O)OCc2ccccc2C#N)c1O the results were Autophagy mod inactive, b-catenin transl inactive, Insulin prom up inactive and MT stabilizer inactive.
`COC(=O)c1ccccc1NC(=O)CNc1cc(Cl)ccc1N1CCOCC1` gave Autophagy mod inactive, b-catenin transl inactive, Insulin prom up inactive and MT stabilizer inactive.
`COc1cccc(NC(=O)c2ccc(NCCCN3CC(C)CC(C)C3)c([N+](=O)[O-])c2)c1` (stereo not drawn) gave Autophagy mod active, b-catenin transl inactive, Insulin prom up inactive and MT stabilizer inactive.
For CCCNC(=O)Cn1c(=O)/c(=C\c2ccc(-c3ccc([N+](=O)[O-])cc3)o2)s/c1=C\C(=O)C(C)(C)C the results were Autophagy mod inconclusive, b-catenin transl inactive and MT stabilizer inactive.
Screening Cc1nn(-c2ccccc2)c(N)c1N=Nc1ccccc1 returned Autophagy mod inactive, b-catenin transl inactive, Insulin prom up inactive and MT stabilizer inactive.
For CC(=O)c1c(COC(=O)c2ccncc2)nc2ccccc2[n+]1[O-] the results were Autophagy mod inactive, b-catenin transl inactive, Insulin prom up 4.18 and MT stabilizer inactive.
CCN1CCN(c2ncc3c(n2)CC(c2cc(OC)c(OC)c(OC)c2)CC3=O)CC1 (stereo not drawn) was read as Autophagy mod inactive, b-catenin transl 141, Insulin prom up inactive and MT stabilizer 32.
For COc1cccc(C2=CC(c3cc(OC)ccc3OC)n3nnnc3N2)c1 (stereo not drawn) the results were Autophagy mod inactive, b-catenin transl inactive, Insulin prom up inactive and MT stabilizer 27.
Screening O=C(NC1(C(F)(F)F)NC(=O)N(c2ccccc2F)C1=O)c1ccncc1 (stereo not drawn) returned Autophagy mod inactive, b-catenin transl inactive, Insulin prom up inactive and MT stabilizer inactive.
Cc1ccc(O)c(NC(=S)NC(=O)/C=C/c2ccco2)c1 was read as Autophagy mod inactive, b-catenin transl inactive, Insulin prom up inactive and MT stabilizer inactive.
O=S(=O)(CCSc1ccccn1)c1nc2ccccc2s1 was read as Autophagy mod active, Insulin prom up inactive and MT stabilizer inactive.
Cc1ccc2[nH]c(-c3ccccc3)c(CN(C)C)c(=O)c2c1 was read as Autophagy mod inactive, b-catenin transl inactive, Insulin prom up 4.17 and MT stabilizer inactive.
For COc1ccc(/C=N/NC(=O)c2ccc(Cl)cc2Cl)cc1COC(C)=O the results were Autophagy mod inactive, b-catenin transl inactive, Insulin prom up inactive and MT stabilizer 21.1.
`COc1ccc(NC(=O)c2cc3c(s2)CCC(C)C3)cc1S(=O)(=O)N1CCOCC1` (stereo not drawn) gave Autophagy mod inactive, b-catenin transl inactive and MT stabilizer inactive.

From PubChem
